Assay results published in the EternaBench riboswitch data.

System: MS2 coat protein
Test: apparent Kd, MS2 coat protein; higher = weaker binding; RNA-MaP array; FMN 200 µM where present
Summary of the method: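 Designs were transcribed by stalled E. coli RNA polymerase on Illumina sequencing-chip clusters. They were titrated with SNAP-549-labelled MS2 coat protein from 0.7 or 1.5 nM, doubling to 3 µM, in 100 mM Tris-HCl pH 7.5, 80 mM KCl, 4 mM MgCl2, BSA, DTT, yeast tRNA and Tween-20, without and then with constant ligand. The apparent Kd is the median of filtered per-cluster fits after normalisation of green signal to red-channel RNA signal and control-cluster median Fmax.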

[1] = designed as: OFF switch for flavin mononucleotide, no ligand
[2] = ligand present: flavin mononucleotide, designed as: OFF switch for flavin mononucleotide
[3] = designed as: ON switch for flavin mononucleotide, no ligand
[4] = ligand present: flavin mononucleotide, designed as: ON switch for flavin mononucleotide

Sequence	apparent Kd [1] [nM]	apparent Kd [2] [nM]	apparent Kd [3] [nM]	apparent Kd [4] [nM]
GAUUUACAUGAGGAUCACCCAUGUGAGGAUAUGGAAUGGCUCAUUGUCUGAUUUCCUUCUAGAAGGCACAUCUU	43.7	51	–	–
GGGUAUAAACCCGUCUCCGCUCAACCAGAAGGGCACGAUAAUAUUACAUGAGGAUCACCCAUGUUGCAGGAUAUGGUGAGCCUC	–	–	363	66.9
UGGUAACAUGAGGAUCACCCAUGUCAGGAUAUCAGUAAGAAUAGAUUAGAGUAGAAGAUGAGAAGGGACUAUAU	31.9	29.5	–	–
GUAGCACAAACAAAUGUAACAUGAGGAUCACCCAUGUGUUAUGAGGAUAUGGAUGUGAAGUUAAUCCAGAAGGCAUUAUGCUAA	–	–	17.2	15.1
CUUGUUUAUGUGAGGAUAUACUGUUAGUAUAGUUUGUAGAAGGUACAUGAGGAUCACCCAUGUUUAUUACUCUU	13.7	13.8	–	–
UGGUACAUGGGAGGAUAUGGGACAUGAGGAUCACCCAUGUGAAAAUUAAAUAUGCCGAUAGGCAACUAGAAGGCCCAUGUACCU	–	–	33.1	15.4
GACUUGUUAGGAUAUCUUACAUUUGCAUCAUAGCAACCAUUGGAGAAGGGACAUGAGGAUCACCCAUGUUUGGA	31.6	31	–	–
CUGUUCAGUGUAGGAUAUGCAUAUUCCCAUUAUGCAGAAGGACAUGAGGAUCACCCAUGUAUGUUAUUAUCAUGUGUUACAUGC	33.6	124	–	–
AUAUCCUAGAUAGGAUAUACUGAGGUUGAAUGGGUAGAAGGAUCGAUAGGGAAGACUACAUGAGGAUCACCCAUGUUGUGUAUU	–	–	99.4	90.2
UGGUUGUGUGUCAGGAUAUGGUCUGGUGUUUCGGGCUAGAAGGGACAUGAGGAUCACCCAUGUGGCUGGCGGGU	262	439	–	–
UCUUACGGAGGAUAUACAUGAGGAUCACCCAUGUAUGGUACGUUGGCUCUACCUUAUAGUAGAAGGCCGGAAGG	37	233	–	–
GUGCAUACGUGAGGAUAUGUAUUAGAUAGUGGUACAGAAGGCAUGUCUGAUGACAUGAGGAUCACCCAUGUUGGCACAAUGCGC	–	–	51.5	30.2
GGUCUGACAUAAGGAUAUGCUCAGGAAUACUGAGCAGAAGGUAUGUGAAAACAUGAGGAUCACCCAUGUGAUCAAUACAGACCA	–	–	18	20.9
GCGUUGAACGAGAAGGCCAAUACAUGAGGAUCACCCAUGUUUAGAUGUUUUGGAGGAUAUCGUACGUCGUCUCAUGAGCAACGC	6.68	7.92	–	–
ACAUCGUGAGACAUGAGGAUCACCCAUGUGUGAUAGUGGGCACAGGAUAUCCAGACUUGGAAUCUGGAGAAGGGUGAUCGUUAA	–	–	86.7	129
AUCUACCUAGGAUAUACAUGAGGAUCACCCAUGUACAGUUUCAACUAGGGAAACACACGUAGAAGGAGGUAGAU	13.6	32.6	–	–
AACGUGUCAGGAUAUGCUGCUCGUCACGAAAGUGAUGAGUAGCAGAAGGGACAUGAGGAUCACCCAUGUAAAGA	153	101	–	–
GCCUCACAUGAGGAUCACCCAUGUCAGGAUAUCUAAGGCGAGGUGCAGGCACUUCGUGAGAGAAGGGACGUCAA	21.4	49.8	–	–
UUUAUUUUUACAGGAUAUCAUCUAUAUAACUCAUGCAAAUGUUUACAUGAGGAUCACCCAUGUUAUGAGAAGGGUAUUGAAACA	–	–	361	216
AUAUCUUGUCGAGGAUAUGUAGUAUUGAUCUGAAAACAUGAGGAUCACCCAUGUAUACGGUGGGUACAGAAGGUGGAUGUAGAA	416	427	–	–
GGGUACAUCGGAGGAUAUCAUGUAAAUACAUGAGGAUCACCCAUGUCGAUGGAGACAUUGGAGAUUGAGAAGGCCGAUGUACCG	–	–	156	219
CCGGAUAUGCAGGAUAUCGUAUCGGAGACGAUACGAGAAGGGUAUACAUGAGGAUCACCCAUGUGUCCUACCGG	26.4	32.1	–	–
GCAGCACAGAUUUACAUGAGGAUCACCCAUGUCUAUUGAGAUGAGGAUAUGCAUCGAAUGAAGUUGCAGAAGGCAUUGUGCUGC	–	–	7.51	6
GGUCCAUCAUGAGGAUAUGGCACCUUAUUGGUGCCAGAAGGCAUGUCUAUAGACAUGAGGAUCACCCAUGUAAUAAAGUGGACC	–	–	922	49.3
UGGUACUAGGGAGGAUAUGGGAAGAUACAUGAGGAUCACCCAUGUUUAAGAAUACCGAGAGGCAACUAGAAGGCCCUAGUACCU	–	–	192	13.3
UUGAAUUUAAACAUGAGGAUCACCCAUGUGUCAUAGUUGACAUAGGAUAUGCUUAUACUUUGAAAGCAGAAGGAUGACGAUACU	–	–	41.3	10.1
CAGAAGUCAGGAUAUGCAUGGCGGGACUUGCGUCGUGGCGUGCAGAAGGGACAUGAGGAUCACCCAUGUGGAGC	118	182	–	–
CCAGGCUUCGAGAAGGACAUGAGGAUCACCCAUGUGCGUGUGAAGCAGCCGUGAGGCUGCAUCAUGUAGGAUAUCGGAGUCUGG	71.9	499	–	–

Sequence	apparent Kd [1] [nM]	apparent Kd [2] [nM]	apparent Kd [3] [nM]	apparent Kd [4] [nM]
AAGCUCGUGUGAGGAUAUGCCGCCGUUUCGGCUGCAGAAGGUGCUACGUUACAUGAGGAUCACCCAUGUCUCUGUUGUUUCGUC	–	–	29.9	24.8
UUUACAUGAGGAUCACCCAUGUCUGUCACACGUAUGUGCAAUCAGGAUAUGAUCUCAAGAAUGAAUUAGAAGGGAUAAAGAGAA	–	–	212	250
GCCACGGGAGGAUAUCGCGGAGGCUACAUGAGGAUCACCCAUGUCUGGUCUUCGUGCUCCCGAGAAGGCCCGUCAG	14	32.9	–	–
GAGUGGUAAAGAGGAUAUGCAUUGUUAUUCACUGCAGAAGGUUUUAACAUGAGGAUCACCCAUGUAGGACUAUUCCUGUGUUUC	–	–	14.6	12.5
UGUUGUAUUACAGGAUAUCUAGAAUUUUUAUUUAGAGAAGGGUAUUCACAUGAGGAUCACCCAUGUAUAUACGAGGAAGUUGUG	–	–	33.7	33.8
AUGGACGUCGUAGGAUAUGUAGGAUUCUCCUACAUGAGGAUCACCCAUGUUGACAUGGAGGACGGACAGAAGGACGGUGUCCAU	–	–	13.2	5.31
UCAGUAGAGUGAGGAUAUACGAAAGGCGAUCCAUACAUGAGGAUCACCCAUGUAGAAGGCACUCUACUGUAAGUCGGAAACGAC	173	12.3	–	–
ACAUGAGGAUCACCCAUGUUCACAUAGGAUAUUGAUUAUAUUGGAUAUAUUUUUUUUAUAAUACACAAGAAGGAUGCAAGAUGG	–	–	19.3	16.3
AUACCACGAGGAUAUCGUCUAUUUUACAUGAGGAUCACCCAUGUUAUCUUUGUAAUGUUUCGAGAAGGCGUGUUUU	34.2	23.9	–	–
CUAUCUUAUGAGAAGGCGAUCAUGAAACAUGAUCGAGGAUAUCAUGUAAACAUGAGGAUCACCCAUGUAUGGGUAUUAUGGUAG	–	–	175	57.1
GUAAUUAUAUAGGAUAUCGAACUUAUUAUUUAACGAGAAGGAUGAACAUGAGGAUCACCCAUGUGGUAUCAUGG	156	190	–	–
GGAGCCGGCACUGAGGAUAUUCAUAUUAAAACAUGAGGAUCACCCAUGUAGGCCAGAAGGCCUUGGGAGAAGGCAGGUCGGCUCG	–	–	423	27.9
GCGUAAGUCACAGGAUAUCCAACAUGAGGAUCACCCAUGUAAAAGUGCCGCAUUAGAAUGCGACUGGAGAAGGGUGAUUCGUCG	–	–	51.3	23.4
AUUUCGUUAGCAGGAUAUGGACAGGCCUGUCCGUAUUGAGUCAGUAACAUGAGGAUCACCCAUGUCCAGAAGGGCUCGAAGUAU	7.83	15.3	–	–
AGAUCACAUGAGGAUCACCCAUGUGAGGAUAUGAUACUAUGUACUUCGGUACAUAGUAUCAGAAGGCAUGUGAA	43.5	41.1	–	–
UUAUGAGAGCAGGAUAUCUUAUAUUUUUAUUAAAGAGAAGGGCUCACAUGAGGAUCACCCAUGUGGUCCUAGAU	55.9	598	–	–
GGUACUCAAAGAGUACCAAUACGAACAUGAGGAUCACCCAUGUAGGAUAUGCUACUCAAAGAGUAGCAGAAGGACGUGUACCUU	24.7	54	–	–
AAUGUUUGAUUCCACUUACACAUGAGGAUCACCCAUGUUAUCGAGGAUAUGCAUUAGAGUGUUUAGCAGAAGGCGAUGUAAUUG	8.46	25	–	–
CAGACCGGCAUAGGAUAUGUCGACAUGAGGAUCACCCAUGUAAGCCUUGUCUGGUCCGGUGUGUGACAGAAGGAUGUCGGCCAU	37.7	26.4	–	–
GCAUGCUAUGUCAGGAUAUACCUCUGGAUACAUAGGUAGAAGGGACAUGAGGAUCACCCAUGUCCUCAUCAUGC	12.4	23.8	–	–
AAUGUACUCGGAGGAUAUCCCACAUGAGGAUCACCCAUGUGGGUCACUGAUUCUCGUAUCGUCCGGGAGAAGGCCGAGAACUGA	34.6	111	–	–
UUCUCGAUGUAGAAGGCCGCGUCCGGCUCACGCGGAGGAUAUACAUGAGGAUCACCCAUGUGUCUGUGGCUUAUAAGGUACGGA	98.8	67.7	–	–
AUCAGCUCGUGAGGAUAUACAUGAUAGAUCGAUUAAUUAAUUAAUUUAACAUGAGGAUCACCCAUGUAGAAGGCACGAGCUGAU	56.1	61.7	–	–
UCUCUUCUGUAGAAGGCCCGACUUGUGAAGACAACAAUGCUAUAGAAGUAGGGAGGAUAUACAUGAGGAUCACCCAUGUAGGAA	11.6	29.3	–	–
UUGUUAUAUGUAGGAUAUGCGUAUUAUUAUUAUGCAGAAGGACAUGAGGAUCACCCAUGUAUAUUAUUAUUAUAUAUUAUAUAU	27.9	43.7	–	–
GUGGUAUUCGUAGGAUAUCCGUCGCCACCGUGUGGAGAAGGACGAACAUGAGGAUCACCCAUGUAUCAUGGUGUGGACGUUGUC	80.2	88.4	–	–
ACUAGAUGAGGAUAUGCAUAUUUUCGUGUUCUUCUAGAUUAACAUGAGGAUCACCCAUGUAGAAGGCGUCUGGC	18.6	33.8	–	–
